Screening results (PubChem BioAssay)
Most compounds without a hit are left out; they make up all but 3.5% or so of the library.
MrgX1 antagonist: antagonists of human MrgX1 receptor, primary screen, HEK293 cells, Fluo-4 calcium flux; B-score at 10 µM; BAM8-22 antagonism; stronger effect = lower value; actives 1.3% (n = 310,000);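 active means calcium-response B-score plate-corrected more than 3 library SD below zero, starting fluorescence within 5 deviations, no agonist response on first addition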;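 further: peak minus trough fluorescence over baseline after final BAM8-22 challenge near maximal dose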
Target sequence (Q96LB2 whole entry, looked up): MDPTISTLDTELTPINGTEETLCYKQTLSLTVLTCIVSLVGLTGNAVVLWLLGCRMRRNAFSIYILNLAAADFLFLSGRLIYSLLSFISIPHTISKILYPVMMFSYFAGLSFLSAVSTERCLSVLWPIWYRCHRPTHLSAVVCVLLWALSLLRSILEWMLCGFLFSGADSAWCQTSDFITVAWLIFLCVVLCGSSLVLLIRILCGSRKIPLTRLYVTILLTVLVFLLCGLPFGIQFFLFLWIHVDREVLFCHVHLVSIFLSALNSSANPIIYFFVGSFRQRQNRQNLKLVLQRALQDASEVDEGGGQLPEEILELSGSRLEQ
MrgX1 allo act: positive allosteric modulators of MrgX1, primary screen, HEK293 cells, Fluo-4 calcium flux | Mas-related G-protein coupled receptor member X1 (Homo sapiens), Q96LB2 | FDSS; stronger effect = higher value | B-score at 10 µM | actives 0.63% (n = 310,000);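 active means plate-corrected calcium response at least 3 library SD above typical, normal starting fluorescence, not activating the receptor alone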;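 further: compound read alongside a low EC10 to EC30 dose of BAM8-22 agonist; peak minus trough fluorescence over baseline measured at the second addition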
RGS4 pot: RGS4 potentiators or activators, primary screen, cell-based, HEK293 M3R inducible RGS4, calcium flux. carbachol calcium flux Fluo4; stronger effect = lower value. B-score at 10 µM. actives 0.92% (n = 310,000);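 active means B-score of the integrated calcium signal more than 4 SD below the library mean, with starting fluorescence not abnormally high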;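 further: negative B-score means reduced calcium response which marks RGS4 activation or potentiation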
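Material: M3R-expressing HEK293 line, RGS4 induced by doxycycline | Schedule: Overnight RGS4 induction, 30 min dye load 37 °C, 20 min compound RT | Measured by: Fluo4 fluorescence kinetic imaging of calcium | Read-out: Integrated calcium ratio converted to B score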
RGS4 inh: RGS4 inhibitors, primary screen, cell-based, HEK293 M3R inducible RGS4, calcium flux; Fluo-4 calcium flux; stronger effect = higher value; triggered by carbachol at its EC20; B-score at 10 µM; actives 0.45% (n = 310,000); AID 463165, 2010;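 active means B-score, a plate-corrected calcium signal, over three deviations above library mean, with baseline fluorescence within five deviations of library mean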;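 further: RGS4 expression induced by doxycycline in cells with stable M3 receptor; B-score is computed from the integrated fluorescence ratio over baseline after carbachol; higher B-score means a larger calcium signal and so more RGS4 inhibition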
Target sequence (P49798 whole entry, looked up): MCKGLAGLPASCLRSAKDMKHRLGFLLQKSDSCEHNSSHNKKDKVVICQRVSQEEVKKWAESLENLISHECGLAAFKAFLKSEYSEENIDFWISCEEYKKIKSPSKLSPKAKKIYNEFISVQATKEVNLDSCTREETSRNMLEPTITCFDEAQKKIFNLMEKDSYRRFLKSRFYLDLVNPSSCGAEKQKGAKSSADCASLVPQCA
MrgX1 agonist: agonists of human MrgX1 receptor, primary screen, HEK293 cells, Fluo-4 calcium flux; Mas-related G-protein coupled receptor member X1 (Homo sapiens), Q96LB2; Fluo-4 calcium fluorescence, agonist mode; stronger effect = higher value; B-score at 10 µM; actives 0.44% (n = 310,000);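 active means calcium response B-score plate-corrected fluorescence ratio at least 3 library SD, with starting fluorescence B-score inside 5 SD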
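Material – MrgX1-expressing HEK293 cells · Input – 15,000 cells seeded per well · Dosing – compound as first of three additions · Times – overnight seeding, then 1 h dark dye loading · Measured by – kinetic Fluo-4 NW fluorescence of intracellular calcium · Read-out – B-scored fluorescence response ratio · Benchmarks – positive and negative control wells on each plate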
* hit, by the source's call; i = inactive; / = no result given.

SMILES	MrgX1 antagonist	MrgX1 allo act	RGS4 pot	RGS4 inh	MrgX1 agonist
NC1=NS(=O)(=O)NC1c1ccc(F)cc1 (centres undefined)	i	i	i	i	i
Cc1cccc(N2CCN(C(=O)c3ccc(CS(=O)Cc4cccc(Cl)c4)o3)CC2)c1C (centres undefined)	i	i	-10*	i	i
O=C(c1cccc(C(F)(F)F)c1)C1CCCN(Cc2cccc(OCCO)c2)C1 (centres undefined)	i	i	-7*	i	i
CCCCOc1ccc(/C=N/NC(=O)c2csc(C)c2C)cc1	i	i	-8.6*	i	i
OCCC1CN(Cc2nc(-c3ccccc3)cs2)CCN1C1CCCC1 (centres undefined)	i	i	-7.2*	i	i
COc1ccc(C=C2C(=O)c3ccccc3C2=O)cc1O	i	i	i	i	i
COc1ccc(OC)c(C2C3CN(C(C)C)CC=C3C(C#N)=C(N)C2(C#N)C#N)c1 (centres undefined)	i	i	i	i	27*
Cc1cc(N/N=C\c2ccccc2)nc(-c2ccccc2O)n1	i	i	-7.6*	i	i
Cc1ccc(-n2nc3c(=O)n(CCCC(=O)NCc4cccc(F)c4)nc(C)c3c2C)cc1	i	i	i	i	i
CCOP(=O)(OCC)C(NC(=O)c1cccs1)C(F)(F)F (centres undefined)	i	i	i	i	i
CCCCN(S(=O)(=O)c1ccccc1)S(=O)(=O)c1ccccc1	i	i	i	i	i
C/C(=C\C(=O)c1ccc(Cl)s1)N(C)C	i	9.2*	i	i	i
CCCC(=O)NCc1ccncc1	i	i	i	i	i
Cc1cc(NC(=O)CSc2nnc(-c3cccs3)n2N)no1	i	i	i	i	i
COc1ccc(CNC(=O)C(=O)NCC2OCCN2S(=O)(=O)c2ccc(OC)cc2)cc1 (centres undefined)	i	i	i	i	i
CCC(C(=O)NCCc1ccc(C)cc1)n1nc(C)c2c(C)n(-c3ccccc3)nc2c1=O (centres undefined)	i	i	i	i	i
NC(CCCCc1ccccc1)c1cccc2ccccc12 (centres undefined)	i	i	i	i	61*
CCCOc1cc(N(CC)CC)ccc1/C=C(/C#N)c1nc2ccc(C)cc2[nH]1	i	12*	i	i	i
O=C(Cc1cccs1)NCc1ccc(Cl)cc1Cl	i	i	i	i	i
Cc1nn(Cc2c(F)c(F)c(F)c(F)c2F)c(C)c1NC(=O)c1nn(C)c(C)c1Br	i	i	i	i	i
O=C1CC(NS(=O)(=O)c2cccnc2)CN1c1ccc(Cl)cc1 (centres undefined)	i	i	i	i	i
CSc1nc(N)nc(-c2cccs2)c1C#N	i	i	i	i	i
COc1ccc(C)cc1Nc1n[n+](-c2ccccc2)c(-c2cc([N+](=O)[O-])cc(OC)c2O)s1	-6*	i	i	i	i
Cc1cc(C)c2nc(N3C(=O)C(O)=C(C(=O)c4ccco4)C3c3ccco3)sc2c1 (centres undefined)	i	i	-7.9*	i	i
COc1cc(N2CCCC2)c(OC)cc1/C=C1/NC(=S)NC1=O	-5.4*	i	i	i	i
SMILES	MrgX1 antagonist	MrgX1 allo act	RGS4 pot	RGS4 inh	MrgX1 agonist
CC(=O)c1ccc(N2CCN(C(=O)Nc3cccc(F)c3)CC2)cc1	i	i	i	i	i
COC(=O)c1sc(S(=O)(=O)Nc2ccc(Br)cc2)c(C(=O)OC)c1C	i	i	/	/	i
Cc1ccc(C)c(NC(=O)C2CC3c4ccccc4C2c2ccccc23)c1 (centres undefined)	-5.5*	i	i	i	i
COc1ccc(-n2c(-c3ccc(Cl)cc3)c[n+]3c2CCc2ccccc2-3)cc1	i	i	i	i	i
CCN1CCN(C(=O)CN2C(=O)COc3ccc(C)cc32)CC1	i	i	i	i	i
CC1CCCCC1NC(=O)c1ccc(NC2=NC3CS(=O)(=O)CC3S2)cc1 (centres undefined)	i	i	i	i	i
OC(CCN1CCCCC1)(c1ccccc1)C1CCCCC1 (centres undefined)	i	i	i	i	i
COc1ccc(CCC(=O)N(C)CC(=O)Nc2ccc(N3CCOCC3)cc2)cc1	i	11*	i	i	i
COc1ccc(C(=O)NCC(=O)N/N=C(\C)Cc2ccccc2)cc1	i	7*	i	i	i
CCCCc1c(C(=O)O)cc(OC)cc1C(=O)O	i	i	i	i	i
Cc1ccc(NC(=O)c2cc3c(=O)oc4ccc(C)cc4c3s2)nc1	i	i	i	i	i
O=C(c1cccs1)N1CCN(C23CC4CC(CC(C4)C2)C3)CC1	i	i	-7.3*	i	i
COCCN(CCOC)C(=O)COC(=O)c1ccc(Cl)c(S(=O)(=O)N(C)c2ccccc2)c1	i	i	i	i	i
CN(C)S(=O)(=O)c1ccc(NC(=O)C2CC(=O)N(Cc3ccccc3Cl)C2)cc1 (centres undefined)	i	i	i	i	i
COCCN(C(=O)c1ccco1)c1nnc(-c2ccc(OC)c(OC)c2)s1	i	i	i	i	i
CCOC(=O)Cc1csc(NC(=O)c2cccc(Cl)c2)n1	i	i	i	i	i
CNC(=O)/C(C#N)=C/c1ccc(-c2ccc(OC)cc2[N+](=O)[O-])o1	-5.2*	i	i	i	i
Cc1ccc(/C=C/C2=Cc3c(sc(NC(=O)CSc4n[nH]c(N)n4)c3C#N)C(C)(C)C2)o1	-5.4*	i	i	i	i
O=C(OCCN1C(=O)c2cccc3c(N4CCOCC4)ccc(c23)C1=O)c1ccccc1Cl	i	i	-8.2*	i	i
CC1(C)Cc2c(C#N)c(N3CCN(C(=O)c4ccccc4)CC3)nc(-c3ccco3)c2CS1	i	i	/	/	i
N#C/C(C(N)=O)=c1/ccc2c(c1)N1C3=C(CCCC3)CC3CCCCC31N=2 (centres undefined)	i	i	-8.8*	i	i
